IC50 and Activity data for 1 compound are collected here from ChEMBL document CHEMBL3425511 (J Med Chem, 2015).

One experiment deals with T1, Cytochrome P450 1A2 (Homo sapiens, UniProt P05177).
T1 sequence (P05177 whole entry): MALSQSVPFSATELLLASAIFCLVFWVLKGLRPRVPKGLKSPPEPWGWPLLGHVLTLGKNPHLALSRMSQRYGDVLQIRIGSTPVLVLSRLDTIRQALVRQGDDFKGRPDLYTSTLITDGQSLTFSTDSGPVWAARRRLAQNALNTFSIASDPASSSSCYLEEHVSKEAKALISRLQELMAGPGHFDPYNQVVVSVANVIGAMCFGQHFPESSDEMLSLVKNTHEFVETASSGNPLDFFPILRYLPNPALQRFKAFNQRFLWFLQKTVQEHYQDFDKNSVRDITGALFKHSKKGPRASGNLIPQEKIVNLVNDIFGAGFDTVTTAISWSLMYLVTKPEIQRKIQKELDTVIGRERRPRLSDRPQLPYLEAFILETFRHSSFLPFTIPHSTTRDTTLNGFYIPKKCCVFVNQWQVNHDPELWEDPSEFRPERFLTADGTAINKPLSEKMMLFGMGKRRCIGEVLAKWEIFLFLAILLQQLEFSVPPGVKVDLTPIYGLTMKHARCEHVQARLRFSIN
As to the kind of experiment: Inhibition of CYP1A2 in human liver microsomes. The format is ADME. (Liver microsomes are a subcellular fraction often used to study metabolism.)

Experiment [1] deals with T2, Transient receptor potential cation channel subfamily V member 2 (Homo sapiens) (UniProt Q9Y5S1).
T2 sequence (whole entry): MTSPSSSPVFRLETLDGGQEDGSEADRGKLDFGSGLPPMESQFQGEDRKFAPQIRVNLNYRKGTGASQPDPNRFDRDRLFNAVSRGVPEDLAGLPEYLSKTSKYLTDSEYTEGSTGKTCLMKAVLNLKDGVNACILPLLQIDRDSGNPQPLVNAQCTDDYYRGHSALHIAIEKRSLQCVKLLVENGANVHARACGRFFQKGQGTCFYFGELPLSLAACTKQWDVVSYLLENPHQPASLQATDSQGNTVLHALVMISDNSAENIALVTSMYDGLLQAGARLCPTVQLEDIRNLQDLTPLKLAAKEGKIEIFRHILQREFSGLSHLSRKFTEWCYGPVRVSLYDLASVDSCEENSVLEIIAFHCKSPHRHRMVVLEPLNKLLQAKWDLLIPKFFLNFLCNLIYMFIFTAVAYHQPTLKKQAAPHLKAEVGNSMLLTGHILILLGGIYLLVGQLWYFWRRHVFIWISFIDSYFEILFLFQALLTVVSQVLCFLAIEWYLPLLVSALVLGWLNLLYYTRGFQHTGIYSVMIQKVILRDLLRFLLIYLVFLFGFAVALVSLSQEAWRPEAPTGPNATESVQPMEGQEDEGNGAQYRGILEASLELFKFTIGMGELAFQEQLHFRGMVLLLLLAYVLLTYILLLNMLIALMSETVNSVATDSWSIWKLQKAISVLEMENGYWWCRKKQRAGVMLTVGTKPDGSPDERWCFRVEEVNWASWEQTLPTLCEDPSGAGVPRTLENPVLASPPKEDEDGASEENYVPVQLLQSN
As to the kind of experiment: Effect on TRPV2 (unknown origin).

The next experiment relates to Rattus norvegicus. Nature of the experiment: Reversal of carrageenan-induced thermal hypersensitivity in po dosed Sprague-Dawley rat assessed as plasma concentration required to reach ED50 measured at 100 mins. The format is functional. The essentials:
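Rats dosed orally 100 min before radiant-heat testing. For CFA, plasma taken right after behavioural testing; for carrageenan, taken from a separate group dosed identically. Blood collected on lithium heparin and centrifuged, plasma stored at −80 °C. Plasma levels matching ED50 and ED80 (EC50/EC80) computed from the dose−response data.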

Calls of active or inactive are those of the source. No cut-off for these calls is given here. Some results are limits rather than exact numbers.

On to `CC(C)(O)c1ccccc1-c1ccc2[nH]c(/C=C/c3ccc(C(F)(F)F)cc3)nc2c1`, for which the IC50 (usually the point on the concentration scale where inhibition reaches its midpoint) on Cytochrome P450 1A2 is more than 25 µM. In addition, in experiment [1], the result was inactive. Further, the Activity in the experiment with Rattus norvegicus stood at 3.8 ng/mL.
